# Source: PubChem BioAssay
# Arrestin-AP2 inh: inhibitors of beta-arrestin/AP2 binding, primary screen, biochemical, GPCR trafficking, flow cytometry; beta-arrestin 1 C-terminal peptide binding to AP2 beta2-adaptin appendage (human); FITC-arrestin peptide / GST-AP2 beads; AP2 beta2 appendage carries R879A mutation; inhibition, % at 10 µM; 0.31% of 340,000 active;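 active = inhibition above a set limit, near 3 SD of compounds lacking own fluorescence, cut at about 54% in these data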;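 also: plate controls were DMSO wells for no effect and 5 µM unlabelled arrestin peptide for full effect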
#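 Assay system: GST-AP2 R879A bound to glutathione beads, E. coli-expressed; Medium: PBS with 0.05% Tween 20 and 0.1% BSA; Also added: fluorescein-tagged arrestin peptide at 50 nM final; Timing: 12 min plus 1 h, RT; Measured by: flow cytometry, FL1 (488/535 nm); Evaluation: percent drop in bead-associated FITC signal.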
# PfHsp90 set2: growth inhibition of PfHsp90-expressing yeast, primary screen, antimalarial PfHsp90 inhibitor project, S. cerevisiae, BacTiter-Glo luminescence, single point, set 2. BacTiter-Glo ATP, 48 h; yeast lacking PDR1 and PDR3 efflux regulators. inhibition, % at 9.4 µM. 0.32% of 310,000 active. AID 504621, 2011;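 active = every replicate shows inhibition above about 80%, whatever the replicate mean, limit read from the data; inconclusive = mean inhibition reaches the set limit but some replicate falls short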;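 also: 0% = DMSO neutral controls and 100% = 20 µM radicicol positive controls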
# Glyco luc inh: increase of ERlucT glycosylation luciferase signal, primary screen, N-linked glycosylation inhibitor project, D54 ERlucT cells, luminescence, set 2; D54 ERlucT glycosylation luciferase reporter, 24 h; percent of 100 nM tunicamycin response; 0.23% of 360,000 active; reporter increase, % at 12.5 µM;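 active = mean luciferase reporter signal, scaled so untreated is 0 and the glycosylation-blocking control 100, at or above a set limit in every replicate; inconclusive = mean reaches the limit but not every replicate does; inactive = mean below the limit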;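 also: luciferase carries N-glycosylation sites so blocking glycosylation raises the light; 0% = median of neutral control wells and 100% = median of 100 nM tunicamycin wells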
# HIV Env fusion: inhibitors of HIV-1 Env-driven cell-cell fusion, primary screen, HeLa-JRFL effector, CEM21 target cells, luciferase. inhibition, % at 12.3 µM. 1.1% of 360,000 active. AID 651610, 2012;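 active = mean replicate inhibition score of at least 50 and every replicate individually at or above 50; inconclusive = only one of the two criteria met; inactive = mean below 50 and not all replicates reaching 50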;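 also: 0% = plate neutral controls and 100% = maraviroc near 300 nM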
# PAX8 reporter: inhibitors of PAX8-driven TPO luciferase reporter, primary screen, RMG-I cells, single concentration; SteadyGlo, 24 h; inhibition, % at 12.6 µM; 1.2% of 360,000 active; AID 652154, 2013;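 active = mean replicate inhibition at least 60% with every replicate also reaching 60%; inconclusive = only one of the two criteria is met; inactive = mean below 60% and not all replicates reaching 60%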;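 also: luciferase light reporting Pax8 driven TPO promoter activity; plate controls were median of neutral control wells for no effect and mitoxantrone controls for full effect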
# Rtt109 Vps75: inhibitors of C. albicans Rtt109/Vps75 HAT, primary screen, biochemical, ThioGlo CoA-SH fluorescence, plate reader | AID 540336, 2011 | Histone acetyltransferase RTT109 (Candida albicans (strain SC5314 / ATCC MYA-2876)), … | purified Rtt109/Vps75, 4 h | inhibition, % at 34.9 µM | 0.16% of 330,000 active;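 active = inhibition of at least 50% in every replicate; inconclusive = best replicate reaches 50% inhibition but some replicates fall short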
# Target sequence (Q5AAJ8 whole entry, looked up): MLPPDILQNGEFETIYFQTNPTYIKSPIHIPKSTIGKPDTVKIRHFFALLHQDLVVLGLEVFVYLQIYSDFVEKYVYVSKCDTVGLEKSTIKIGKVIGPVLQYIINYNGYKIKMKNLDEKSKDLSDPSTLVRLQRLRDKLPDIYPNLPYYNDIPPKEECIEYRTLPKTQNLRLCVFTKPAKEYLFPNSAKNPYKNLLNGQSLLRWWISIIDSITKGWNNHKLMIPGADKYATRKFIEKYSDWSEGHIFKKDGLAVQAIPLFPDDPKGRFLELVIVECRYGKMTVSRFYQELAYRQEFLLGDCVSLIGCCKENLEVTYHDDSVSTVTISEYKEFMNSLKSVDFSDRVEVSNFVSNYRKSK
# * = called active by the depositor; ? = inconclusive; . = no result shown; ! = not confirmed by another sample; [ ] = remark or other dose. Shown are actives, neighbours in structure and some others; about 2.3% of the full set was active somewhere.
SMILES,Arrestin-AP2 inh,PfHsp90 set2,Glyco luc inh,HIV Env fusion,PAX8 reporter,Rtt109 Vps75
CCCC#Cc1ccc2c(c1)O[C@@H](CN(C)C(=O)NC(C)C)[C@@H](C)CN([C@@H](C)CO)S2(=O)=O,.,.,.,14[16.7 µM],.,.
CC(C)CN1CCN(Cc2ccc(C#CC(C)(C)O)cc2)CC1CCO (centres undefined),1,8,-1,-5,10,2
C[C@H](CO)N1C[C@H](C)[C@H](CN(C)Cc2ccccc2)Oc2ccc(NC(=O)Cn3cnnn3)cc2CC1=O,.,.,.,9[16.7 µM],1,.
CC(=O)CC1c2ccccc2C=C(c2ccsc2)N1c1ccc(-c2cccs2)cc1 (centres undefined),.,.,.,7,75*,.
C[C@H]1CN([C@@H](C)CO)C(=O)Cc2cc(NS(=O)(=O)c3ccccc3)ccc2O[C@H]1CN(C)Cc1ccc(-c2ccccc2)cc1,.,.,.,-9[16.7 µM],9,.
CCCN(C)C[C@H]1OCCCC[C@H](C)Oc2ccc(NS(=O)(=O)c3ccc(F)cc3)cc2C(=O)N([C@@H](C)CO)C[C@@H]1C,.,.,.,-14[16.7 µM],69*,.
O=C(N[C@H]1CC[C@@H](CCn2cc(-c3cccnc3)nn2)O[C@H]1CO)c1ccccc1F,.,.,.,5[16.7 µM],10,.
CCC(=O)N1[C@@H](CO)[C@@H]2c3ccccc3N(C(=O)c3cccc(OC)c3)C[C@@H]21,.,.,.,.,-1,.
N#Cc1nc(NCC(F)F)nc(Nc2cc(F)cc(F)c2)n1,3,2,15,-60,98*,0
C[C@@H]1CN([C@H](C)CO)S(=O)(=O)c2ccc(C#Cc3ccc(F)cc3)cc2O[C@H]1CN(C)C(=O)NC1CCCCC1,.,.,.,39[16.7 µM],98*,.
CC1(C)CSC(=NCc2ccccc2)N1C(=O)c1cccc([N+](=O)[O-])c1,13,25,3,.,69*,-7
COc1cccc(CNC(=O)C[C@H]2CC[C@H](NC(=O)C3CC3)[C@H](CO)O2)c1,.,.,.,3[16.7 µM],-2,.
O=C1/C(=C/c2ccc(N3CCOCC3)o2)SC(=Nc2ccccc2)N1CCc1c[nH]c2ccccc12,-16,142*,1,.,.,0
Cn1c(SCC(=O)NC2CCCCC2)nnc1-c1ccccn1,35,-7,2,-24,5,-4
Cn1nc(-c2ccc(NCCO)c([N+](=O)[O-])c2)c2ccccc2c1=O,7,-2,0,-1,-19,?
CCOC(=O)[C@H]1[C@H]2COc3ccc(OC)cc3[C@@H]2N2C(=O)CN(Cc3ccc(Cl)cc3)C(=O)[C@@]12C,0,-6,0,63*,-5,5
CC(=O)C1(C)N(O)C(C)(C)C(c2ccco2)=[N+]1[O-] (centres undefined),2,10,1,58*,-9,-4
O=C(O)c1ccc(CN2C(=O)c3cccc4c([N+](=O)[O-])ccc(c34)C2=O)cc1,-10,-49,31*,.,.,-2
COCC(C)n1c(SC(C)C(=O)NC2CCCCC2C)nc2ccccc2c1=O (centres undefined),-9,-1,-3,16,9,-3
CCCCN1C(=N)N([C@@H](CN2CCC[C@H]2CN2C(N)=NC[C@@H]2Cc2ccccc2)C(C)C)C[C@H]1Cc1ccccc1,5,-17,1,-13,63*,13
Cc1ccc(S(=O)(=O)Nc2ccc3c(c2)C(=O)N([C@@H](C)CO)C[C@H](C)[C@H](CN(C)C(=O)Nc2cccc4ccccc24)OCCCC[C@@H](C)O3)cc1,.,.,.,-52[16.7 µM],35,.
C[C@H]1CCCCO[C@@H](CN(C)Cc2ccc3c(c2)OCO3)[C@@H](C)CN([C@@H](C)CO)C(=O)c2cc(NC(=O)Nc3ccc4c(c3)OCO4)ccc2O1,.,.,.,84*[16.7 µM],10,.
O=[N+]([O-])c1cc(-c2n(-c3ccccn3)c3ccccc3[n+]2-c2ccccn2)ccc1Cl,1,-10,0,64*,7,-1
CC(C)NC(=O)N(C)C[C@H]1Oc2ccc(NS(=O)(=O)c3cn(C)cn3)cc2C(=O)N([C@@H](C)CO)C[C@H]1C,.,.,.,36[16.7 µM],.,.
CC(=O)N(c1c(C)n(C)n(-c2ccccc2)c1=O)C1(C(=O)NC2CCCCC2)CCCCC1,17,.,2,-96,.,-1
SMILES,Arrestin-AP2 inh,PfHsp90 set2,Glyco luc inh,HIV Env fusion,PAX8 reporter,Rtt109 Vps75
N#Cc1ccc(-c2ccc(C3[C@H]4CNC[C@@H]3N4C(=O)NC3CCCCC3)cc2)cc1 (some centres undefined),.,.,.,.,73*,.
O=C(CCC(=O)N1CCOCC1)Nc1ccc(Cl)c(Cl)c1,1,-6,.,.,.,-5
Cc1ccccc1Cn1ccc(=NCc2ccccc2)cc1,.,.,.,41,85*,.
COc1cc(OC)c(OC)cc1CCC(C)NCCC(c1ccccc1)c1ccccc1 (centres undefined),25,1,4,81*,30,?
CCN(CC)S(=O)(=O)c1cc(NC(=O)CCNC(=O)c2ccco2)ccc1C,19,7,2,59*,19,-7
C[C@@H]1CCCCO[C@@H](CN(C)C)[C@@H](C)CN([C@H](C)CO)C(=O)c2cc(NC(=O)C3CCCCC3)ccc2O1,.,.,.,2[16.7 µM],-7,.
COc1ccc2nc(-c3ccco3)c(-c3ccco3)nc2c1,30,-5,33*,.,.,-2
Cc1cccc(C(=O)c2cnc3ccccc3c2-c2ccccc2)c1,-5,-37,-6,73*,.,9
CCN(C[C@H]1N[C@@](CC)(C(=O)OC)[C@H]2C(=O)N(Cc3ccccc3)C(=O)[C@@H]12)C(=O)Nc1ccc(Cl)cc1,-2,-4,2,86*,-8,-15
CCS(=O)(=O)N1CCC(c2nc(-c3ccc(C(F)(F)F)cc3)no2)CC1,3,.,1,56*,.,4
C[C@@H]1CN([C@H](C)CO)S(=O)(=O)c2ccc(C#Cc3ccc(F)cc3)cc2O[C@H]1CN(C)C(=O)NC1CCCC1,.,.,.,21[16.7 µM],.,.
C[C@H](O)C#Cc1ccc2c(c1)O[C@@H](CN(C)C(=O)CC1CC1)[C@@H](C)CN([C@H](C)CO)S2(=O)=O,.,.,.,3[16.7 µM],.,.
CCC(C)(C)NC(=O)C(c1ccccc1F)N(Cc1ccco1)C(=O)c1csnn1 (centres undefined),-1,11,0,53*,-16,23
CC1(C)CC(N2CCCC2)=CC(=[N+]2CCCC2)C1,6,-7,2,59*,13,14
COc1ccccc1NC(=O)N1CCCCN2[C@H](C1)[C@@H](c1ccc(C#CC3CC3)cc1)[C@@H]2CO,.,.,.,.,7,.
CCOc1ccc(N2C(=O)CC(N(C)Cc3ccccc3)C2=O)cc1 (centres undefined),1,-40,4,2,11,8
CO[C@H]1CN(C)C(=O)c2ccc(NC(=O)C3CCOCC3)cc2OC[C@@H](C)N(Cc2nccs2)C[C@H]1C,.,.,.,-1[16.7 µM],.,.
